Here are results for eight compounds from ChEMBL document CHEMBL1268957, “Indapamide-like benzenesulfonamides as inhibitors of carbonic anhydrases I, II, VII, and XIII” (Bioorg Med Chem, 2010).

Assay [1] concerns the target T1, Carbonic anhydrase 1 (Homo sapiens, UniProt P00915). Description: Binding affinity to human recombinant carbonic anhydrase 1 by thermal shift assay.
Assay [2] addresses T2, Carbonic anhydrase 13 (Homo sapiens, UniProt Q8N1Q1). Description: Binding affinity to human recombinant carbonic anhydrase 13 by thermal shift assay.
Assay [3] addresses T3, Carbonic anhydrase 2 (Homo sapiens, UniProt P00918). Description: Binding affinity to human recombinant carbonic anhydrase 2 by thermal shift assay.
The target of assay [4] is T4, Carbonic anhydrase 7 (Homo sapiens, UniProt P43166). Description: Binding affinity to human recombinant carbonic anhydrase 7 by isothermal titration calorimetry assay.
T4 sequence (P43166 whole entry): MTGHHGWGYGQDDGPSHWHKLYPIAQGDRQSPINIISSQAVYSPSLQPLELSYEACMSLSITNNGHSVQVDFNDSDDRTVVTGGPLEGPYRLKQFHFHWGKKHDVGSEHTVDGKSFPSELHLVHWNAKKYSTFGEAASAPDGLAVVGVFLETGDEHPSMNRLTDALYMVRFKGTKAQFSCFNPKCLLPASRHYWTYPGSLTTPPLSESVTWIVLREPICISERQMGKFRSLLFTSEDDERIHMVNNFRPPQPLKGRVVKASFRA
Assay [5] addresses T1, Carbonic anhydrase 1. Description: Binding affinity to human recombinant carbonic anhydrase 1 by isothermal titration calorimetry assay. Put shortly:
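Isothermal titration calorimetry of ligand binding to recombinant hCA at 37 °C in phosphate buffer with 50 mM NaCl, pH 7.0, final DMSO 0.5–2%. Heats of injection integrated against molar ratio to give the dissociation constant.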

Assay [6] deals with T2, Carbonic anhydrase 13. Description: Binding affinity to human recombinant carbonic anhydrase 13 by isothermal titration calorimetry assay. For orientation: In ITC the heat of successive injections is recorded.
The target in assay [7] is T4, Carbonic anhydrase 7. Description: Binding affinity to human recombinant carbonic anhydrase 7 by thermal shift assay.
In assay [8] the target is T3, Carbonic anhydrase 2. Description: Binding affinity to human recombinant carbonic anhydrase 2 by isothermal titration calorimetry assay.

T2 sequence (Q8N1Q1 whole entry): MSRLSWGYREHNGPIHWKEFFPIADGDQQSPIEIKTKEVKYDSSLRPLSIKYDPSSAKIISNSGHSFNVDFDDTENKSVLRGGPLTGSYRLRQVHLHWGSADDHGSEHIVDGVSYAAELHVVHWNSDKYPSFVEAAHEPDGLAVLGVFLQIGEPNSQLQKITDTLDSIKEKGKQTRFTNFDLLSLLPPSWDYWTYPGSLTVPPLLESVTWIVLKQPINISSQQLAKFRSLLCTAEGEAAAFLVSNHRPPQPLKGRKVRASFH
T1 sequence (P00915 whole entry): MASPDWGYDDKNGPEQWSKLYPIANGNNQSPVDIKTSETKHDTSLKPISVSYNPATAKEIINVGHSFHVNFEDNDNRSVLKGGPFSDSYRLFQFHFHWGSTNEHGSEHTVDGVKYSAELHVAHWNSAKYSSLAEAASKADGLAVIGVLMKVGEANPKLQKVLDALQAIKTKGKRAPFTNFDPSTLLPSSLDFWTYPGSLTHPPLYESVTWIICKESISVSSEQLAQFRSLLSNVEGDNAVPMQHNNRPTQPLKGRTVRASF

For `NS(=O)(=O)c1cc(C(=O)CSc2nc3cc4c(cc3[nH]2)OCCO4)ccc1Cl`, the Kd – broadly, the equilibrium constant for the complex coming apart – came to 3100 nM on Carbonic anhydrase 1 [1]; 100 nM on Carbonic anhydrase 13 [2]; 20 nM at Carbonic anhydrase 2 [3]; 1100 nM on Carbonic anhydrase 7 [4]; 2200 nM on Carbonic anhydrase 1 [5]; 300 nM on Carbonic anhydrase 13 [6]. Further, the Kd at Carbonic anhydrase 7 [7] was 100 nM.

In the case of `NS(=O)(=O)c1cc(C(=O)Cn2c(CN3CCOCC3)nc3ccccc32)ccc1Cl`, the Kd at Carbonic anhydrase 1 [1] is 40000 nM; at Carbonic anhydrase 13 [2], 12500 nM; on Carbonic anhydrase 2 [3], 4200 nM; on Carbonic anhydrase 7 [7], 10000 nM.

Take `NS(=O)(=O)c1cc(C(=O)CSc2nc3ccccc3[nH]2)ccc1Cl`: the Kd at Carbonic anhydrase 1 [1] turned out to be 1000 nM; at Carbonic anhydrase 13 [2] it was 200 nM; on Carbonic anhydrase 2 [3] it was 100 nM; on Carbonic anhydrase 7 [4] it was 100 nM; on Carbonic anhydrase 2 [8], 100 nM; at Carbonic anhydrase 1 [5], 1300 nM. In addition, the figures for the Kd at Carbonic anhydrase 13 [6] and at Carbonic anhydrase 7 [7] were 100 nM and 30 nM, respectively.

Turning to `NS(=O)(=O)c1cc(C(=O)Cn2cnc3ccccc32)ccc1Cl`, the Kd at Carbonic anhydrase 13 [2] was 700 nM.

As for `NS(=O)(=O)c1cc(C(=O)Cn2c(CO)nc3ccccc32)ccc1Cl`, the Kd on Carbonic anhydrase 13 [2] was 300 nM.

Turning to `NS(=O)(=O)c1cc(C(=O)CSc2nc3c(cnc4ccccc43)[nH]2)ccc1Cl`, the equilibrium dissociation constant (Kd) came to 1300 nM at Carbonic anhydrase 1 [1], 100 nM on Carbonic anhydrase 13 [2] and 100 nM at Carbonic anhydrase 7 [7].

As for `NS(=O)(=O)c1cc(C(=O)CSc2nc3ccc(Br)cc3[nH]2)ccc1Cl`, the Kd amounted to 1300 nM on Carbonic anhydrase 1 [1]; 100 nM at Carbonic anhydrase 13 [2]; 1400 nM at Carbonic anhydrase 1 [5]; 200 nM on Carbonic anhydrase 13 [6]; 100 nM at Carbonic anhydrase 7 [7].

Regarding `CC(C)Cc1nc2ccccc2n1CC(=O)c1ccc(Cl)c(S(N)(=O)=O)c1`, the Kd on Carbonic anhydrase 2 [3] turned out to be 400 nM.
